# The other results are listed elsewhere or left out. A number with no mark means an inactive call.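 Rule for the calls: active = inhibition above 50%; inactive = the rest.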
# Biological target: Broad substrate specificity ATP-binding cassette transporter ABCG2 (Homo sapiens) (UniProt Q9UNQ0)
# Test: ABCG2 efflux pump inhibitors, confirmation, single point, IgMXP3 cells, ABCB1 counter-screen paired (AID 1453);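 note: 0% = DMSO wells and 100% = nicardipine pump inhibitor wells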
# Conditions: JC-1 efflux, flow cytometry, at 6.6 µM, active compounds read high
# Outline: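 Assay system: ABCG2-expressing IgMXP3 cells / Input: 3 million cells per mL final in well / Compound dosing: 6.6 µM single dose / Schedule: 10 min exposure at 25 °C / Measured by: high-throughput flow cytometry, JC-1 green median fluorescence, 530 ± 20 nm / Read-out basis: percent efflux inhibition scaled between DMSO and nicardipine, autofluorescence-corrected / Controls: nicardipine high, DMSO low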
# Chain of Broad substrate specificity ATP-binding cassette transporter ABCG2 (Homo sapiens) (Q9UNQ0 whole entry, looked up): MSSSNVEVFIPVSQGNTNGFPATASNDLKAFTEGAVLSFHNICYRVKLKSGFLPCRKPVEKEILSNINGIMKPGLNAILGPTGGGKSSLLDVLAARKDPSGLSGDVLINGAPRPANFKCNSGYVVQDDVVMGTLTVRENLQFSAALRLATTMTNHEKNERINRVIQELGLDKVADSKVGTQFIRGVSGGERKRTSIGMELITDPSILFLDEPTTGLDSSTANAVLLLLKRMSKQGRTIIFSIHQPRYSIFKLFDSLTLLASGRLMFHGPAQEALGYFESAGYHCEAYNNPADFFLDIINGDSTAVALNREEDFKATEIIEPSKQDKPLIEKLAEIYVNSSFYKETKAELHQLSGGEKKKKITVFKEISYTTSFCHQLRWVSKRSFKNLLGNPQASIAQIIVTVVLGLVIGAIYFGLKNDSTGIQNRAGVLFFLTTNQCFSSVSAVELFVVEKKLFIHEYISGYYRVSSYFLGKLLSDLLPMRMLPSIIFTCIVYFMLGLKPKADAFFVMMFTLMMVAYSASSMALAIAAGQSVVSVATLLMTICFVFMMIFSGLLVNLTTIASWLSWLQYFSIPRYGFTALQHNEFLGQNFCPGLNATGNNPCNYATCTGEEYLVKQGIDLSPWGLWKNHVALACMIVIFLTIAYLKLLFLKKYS
row,SMILES,inhibition [%]
1,COc1ccc(-n2c(C)cc(C(=O)COC(=O)c3cc(OC)c(OC)cc3NC(=O)c3cccs3)c2C)cc1,14.8
2,Cc1ccc(-n2c(SCC(=O)Nc3ncc(Cl)cc3Cl)nc3ccccc32)cc1,28.9
3,CCOC(=O)c1sc(NC(=O)CSc2nnc(-c3ccco3)o2)c(C(=O)OCC)c1C,37
4,CCOCC(=O)Nc1sc2c(c1C(=O)OCC)CCCC2,38.7
5,C=CCn1c(SCCOc2ccc(OC)cc2)nnc1C(NC(=O)c1ccc(OC)cc1)C(C)C (stereo not drawn),15.5
6,Cc1c(CCOC(=O)CC23CC4CC(CC(C)(C4)C2)C3)sc[n+]1Cc1ccc([N+](=O)[O-])cc1,27.4
7,Cc1ccc(OCC(O)CN2CCN(CC(O)COc3ccc(C)cc3Cl)CC2)c(Cl)c1 (stereo not drawn),8.02
8,Cc1cccc2cc(CN(Cc3cccs3)C(c3nnnn3C3CCCC3)C(C)C)c(=O)[nH]c12 (stereo not drawn),39.9
9,COc1ccc(C)cc1NC(=O)C(Sc1ccccc1)c1ccccc1 (stereo not drawn),10.9
10,COc1cccc(NC(=O)c2ccc(Cn3cc([N+](=O)[O-])cn3)o2)c1,21.8
11,C/C(=N\Nc1ncc(Cl)cc1Cl)c1ccc(S(=O)(=O)NCc2ccco2)cc1,21.6
12,O=C(Cc1c[nH]c2ccccc12)N/N=C/c1cccc(F)c1,19.6
13,CCN1/C(=C/c2ccc3ccc(C)cc3[n+]2CC)Sc2ccccc21,31.6

# From PubChem BioAssay AID1453 (NMMLSC, 2008)
